Measurements from paper PMC10759174 (RSC Advances, 2024).

Experiments:
[1] = DPPH free radical scavenging assay; conditions: at a concentration of 1000 μg mL^−1
Procedure, shortened: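 DPPH 0.1 mM in ethanol, 1 mL, added to 3 mL of test compound solution in ethanol at 1000 μg mL−1. The mixture was shaken vigorously, left 30 min at room temperature, and absorbance read at 517 nm. Ascorbic acid served as reference, run in triplicate. % scavenging = (A0 − A1)/A0 × 100, where A0 is control-reaction absorbance and A1 is absorbance with sample.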

ovine COX-1 = molecular target: T1, ovine COX-1 (Ovis aries, UniProt P05979); assay: COX-1 inhibitor screening assay kit; format: biochemical
T1 sequence (P05979 25-600): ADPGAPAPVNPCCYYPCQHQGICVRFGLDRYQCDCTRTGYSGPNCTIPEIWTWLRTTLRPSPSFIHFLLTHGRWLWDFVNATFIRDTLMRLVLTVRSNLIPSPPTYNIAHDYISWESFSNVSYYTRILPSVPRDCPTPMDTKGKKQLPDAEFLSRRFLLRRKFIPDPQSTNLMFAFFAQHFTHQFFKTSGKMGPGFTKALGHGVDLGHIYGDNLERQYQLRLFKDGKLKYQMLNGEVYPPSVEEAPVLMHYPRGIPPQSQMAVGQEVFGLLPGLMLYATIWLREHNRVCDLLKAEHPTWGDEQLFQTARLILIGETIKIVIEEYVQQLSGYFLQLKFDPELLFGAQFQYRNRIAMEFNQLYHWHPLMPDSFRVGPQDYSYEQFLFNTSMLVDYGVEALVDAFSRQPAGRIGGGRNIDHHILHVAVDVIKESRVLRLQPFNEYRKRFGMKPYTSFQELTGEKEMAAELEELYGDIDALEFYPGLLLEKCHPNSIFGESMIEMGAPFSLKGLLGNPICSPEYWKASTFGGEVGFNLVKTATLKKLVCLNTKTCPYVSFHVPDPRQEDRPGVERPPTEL

human recombinant COX-2 = molecular target: T2, human recombinant COX-2 (Homo sapiens, UniProt P35354); assay: COX-2 inhibitor screening assay kit; format: biochemical; conditions: for IC50 COX-1/COX-2 (in vitro COX-2 selectivity index): IC50 of COX-1/COX-2
T2 sequence (P35354 18-604): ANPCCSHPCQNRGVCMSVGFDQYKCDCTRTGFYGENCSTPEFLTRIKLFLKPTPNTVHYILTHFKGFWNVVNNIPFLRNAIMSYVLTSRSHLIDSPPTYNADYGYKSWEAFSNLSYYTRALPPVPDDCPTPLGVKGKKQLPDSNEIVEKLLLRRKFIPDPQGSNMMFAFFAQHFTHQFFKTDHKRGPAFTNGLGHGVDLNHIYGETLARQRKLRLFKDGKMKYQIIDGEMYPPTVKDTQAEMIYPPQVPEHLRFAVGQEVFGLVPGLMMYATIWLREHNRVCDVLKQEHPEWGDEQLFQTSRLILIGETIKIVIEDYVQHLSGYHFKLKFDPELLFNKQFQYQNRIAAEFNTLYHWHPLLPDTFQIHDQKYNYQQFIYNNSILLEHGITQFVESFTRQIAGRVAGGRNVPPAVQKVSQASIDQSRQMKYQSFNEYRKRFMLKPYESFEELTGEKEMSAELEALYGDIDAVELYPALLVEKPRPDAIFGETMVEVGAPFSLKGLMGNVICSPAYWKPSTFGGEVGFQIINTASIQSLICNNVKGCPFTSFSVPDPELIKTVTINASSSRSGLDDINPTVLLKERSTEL

| Structure (SMILES) | IC50 (ovine COX-1) | IC50 (human recombinant COX-2) | IC50 COX-1/COX-2 (in vitro COX-2 selectivity index) (human recombinant COX-2) | DPPH scavenging% [1] | DPPH scavenging% ([1]; listed as Comp. 11) | DPPH scavenging% ([1]; listed as Comp. 4) |
| --- | --- | --- | --- | --- | --- | --- |
| O=C1CCC(=O)C2(CCCCC2)N1 [Compound 6, 1-Azaspiro[5.5]undecane-2,5-dione] | 11.5 µM | 0.089 µM | 129.21 µM | 74.4% |  |  |
| O=C1O[C@H]([C@@H](O)CO)C(O)=C1O [Ascorbic acid, ascorbic acid, reference compound] |  |  |  | 97% |  |  |
| O=C1NC2(CCCCC2)c2nc3c(c(-c4ccccc4)c21)CCCC3 [Compound 11, 9′-Phenyl-5′,6′,7′,8′-tetrahydrospiro[cyclohexane-1,3′-pyrrolo[3,4-b]quinolin]-1′(2′H)-one] | 10.5 µM | 0.06 µM | 175.00 µM |  | 86.1% |  |
| Cc1cc(-c2ccccc2)c2c(n1)C1(CCCCC1)NC2=O [Compound 17, 2′-Methyl-4′-phenylspiro[cyclohexane-1,7′-pyrrolo[3,4-b]pyridin]-5′(6′H)-one] | 8 µM | 0.099 µM | 80.81 µM |  |  |  |

Now from value to compound, other results behind:

| IC50 (ovine COX-1) | IC50 (human recombinant COX-2) | IC50 COX-1/COX-2 (in vitro COX-2 selectivity index) (human recombinant COX-2) | Structure (SMILES) | DPPH scavenging% [1] | DPPH scavenging% ([1]; listed as Comp. 11) | DPPH scavenging% ([1]; listed as Comp. 4) |
| --- | --- | --- | --- | --- | --- | --- |
| 6 µM | 0.08 µM | 75.00 µM | O=C1NC2(CCCCC2)c2[nH]c(=S)nc(-c3ccccc3)c21 [Compound 14, 4′-Phenyl-2′-thioxo-1′,2′-dihydrospiro[cyclohexane-1,7′-pyrrolo[3,4-d]pyrimidin]-5′(6′H)-one] | 66.5% |  |  |
| 7.5 µM | 0.135 µM | 55.56 µM | NC1=NC(=S)NC12CCCCC2 [Compound 4, 4-Amino-1,3-diazaspiro[4.5]dec-3-ene-2-thione] |  |  | 61.1% |
